Experimental data reported in ChEMBL document CHEMBL2069233, “New hypotheses for the binding mode of 4- and 7-substituted indazoles in the active site of neuronal nitric oxide synthase” (Bioorg Med Chem, 2012).

Columns and labels:
[1] = biological target: Nitric oxide synthase 1 (Rattus norvegicus) (UniProt P29476); assay: Inhibition of nNOS in rat cerebellum homogenates assessed as reduction in conversion of L-[3H]arginine to L-[3H]citrulline at 100 uM; type: tissue-based
[2] = biological target: Nitric oxide synthase 1 (Rattus norvegicus, UniProt P29476); assay: Inhibition of nNOS in rat cerebellum homogenates assessed as reduction in conversion of L-[3H]arginine to L-[3H]citrulline; type: tissue-based
How it was run: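 Rat cerebellum homogenate as nNOS source; L-[3H]arginine to L-[3H]citrulline conversion with 1 mM CaCl2, 200 μM β-NADPH, 0.88 μM L-arginine plus 0.12 μM L-[3H]arginine, 15 min at 37 °C. Compounds in DMSO 0.4%, tested at 0.01, 0.1, 1, 10 and 100 μM. IC50 taken from inhibition curves, mean ± sem over 3–7 experiments.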

Nitric oxide synthase 1 (Rattus norvegicus), sequence (P29476 whole entry): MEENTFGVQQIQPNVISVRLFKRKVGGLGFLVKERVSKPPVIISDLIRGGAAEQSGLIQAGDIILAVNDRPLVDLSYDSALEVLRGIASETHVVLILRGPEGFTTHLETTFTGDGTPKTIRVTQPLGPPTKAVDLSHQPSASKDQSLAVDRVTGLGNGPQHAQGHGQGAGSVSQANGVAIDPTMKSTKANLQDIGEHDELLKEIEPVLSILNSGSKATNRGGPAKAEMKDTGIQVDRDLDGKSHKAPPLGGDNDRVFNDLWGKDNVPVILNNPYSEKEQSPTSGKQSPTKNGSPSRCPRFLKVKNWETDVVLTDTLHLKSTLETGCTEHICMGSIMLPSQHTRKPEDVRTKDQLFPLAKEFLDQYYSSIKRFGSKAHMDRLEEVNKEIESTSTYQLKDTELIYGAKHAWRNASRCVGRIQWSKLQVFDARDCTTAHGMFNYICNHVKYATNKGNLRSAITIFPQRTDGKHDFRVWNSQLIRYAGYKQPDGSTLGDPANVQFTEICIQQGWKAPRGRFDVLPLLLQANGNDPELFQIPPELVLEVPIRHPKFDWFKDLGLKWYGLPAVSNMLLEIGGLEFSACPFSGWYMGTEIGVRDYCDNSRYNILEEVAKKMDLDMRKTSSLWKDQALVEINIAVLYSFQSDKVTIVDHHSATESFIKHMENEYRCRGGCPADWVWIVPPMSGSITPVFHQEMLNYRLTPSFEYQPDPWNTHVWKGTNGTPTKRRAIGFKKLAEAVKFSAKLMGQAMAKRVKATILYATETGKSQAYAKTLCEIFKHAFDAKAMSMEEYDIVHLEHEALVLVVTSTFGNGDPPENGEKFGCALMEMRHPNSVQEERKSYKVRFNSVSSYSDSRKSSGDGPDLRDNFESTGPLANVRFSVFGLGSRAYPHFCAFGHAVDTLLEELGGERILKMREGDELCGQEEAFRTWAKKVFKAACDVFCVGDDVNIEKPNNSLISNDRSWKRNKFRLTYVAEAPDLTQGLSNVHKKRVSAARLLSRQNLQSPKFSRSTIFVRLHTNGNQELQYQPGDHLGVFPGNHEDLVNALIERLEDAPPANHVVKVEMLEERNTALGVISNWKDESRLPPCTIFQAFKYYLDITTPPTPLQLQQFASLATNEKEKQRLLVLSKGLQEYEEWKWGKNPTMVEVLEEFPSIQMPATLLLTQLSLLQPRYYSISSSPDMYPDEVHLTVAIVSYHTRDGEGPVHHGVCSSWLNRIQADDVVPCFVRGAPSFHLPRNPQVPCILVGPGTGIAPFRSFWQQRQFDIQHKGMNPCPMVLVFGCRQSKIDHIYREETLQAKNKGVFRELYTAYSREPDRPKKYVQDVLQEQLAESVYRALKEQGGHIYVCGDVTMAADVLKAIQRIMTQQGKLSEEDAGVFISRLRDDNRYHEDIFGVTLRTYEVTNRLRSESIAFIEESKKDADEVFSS
Nitric oxide synthase 1, sequence (P29476 whole entry): as above

| SMILES | inhibition [1] [%] | IC50 [2] [µM] |
| --- | --- | --- |
| N#Cc1cccc2[nH]ncc12 | 63 | 42.5 |
| CCn1ncc2c(Br)cccc21 | 61 | 72.5 |
| Cn1ncc2c([N+](=O)[O-])cccc21 | 86 | 10.6 |
| CCn1ncc2c([N+](=O)[O-])cccc21 | 67 | 51.7 |
| CCn1cc2c([N+](=O)[O-])cccc2n1 | 34 | > 100 |

Next, values leading:

| inhibition [1] [%] | IC50 [2] [µM] | SMILES |
| --- | --- | --- |
| 34 | > 100 | Cn1cc2c([N+](=O)[O-])cccc2n1 |
| 75 | 28.2 | Cn1ncc2c(Br)cccc21 |
| 19 | > 100 | Cn1cc2c(Br)cccc2n1 |
| 0 | > 100 | CCn1cc2c(Br)cccc2n1 |
